The source of these data is article PMC5746459 (Journal of medicinal chemistry, 2017).

Data set [1] relates to mice. The settings on record: previous studies; cited from earlier work.
Data set [2] has as its system Swiss Webster mice. Nature of the data set: Locomotor activity in mice. In kind it is in vivo, mouse. The settings on record: i.p., 1 h session; for effect on locomotor activity: cocaine 5–40 mg/kg, 10a 3–56 mg/kg.
The test system of data set [3] is Swiss Webster mice. Kind of data set: Drug discrimination, mice trained to discriminate cocaine from saline. Type of data set: in vivo, mouse. The settings on record: for overall group response rate, % of control performance: mice, drug discrimination sessions, all doses tested.
In data set [4] the target is human DAT (hDAT) WT (Homo sapiens, UniProt Q01959). Nature of the data set: [3H]DA uptake inhibition in COS7 cells transiently expressing DAT WT. Type of data set: cell-based.
human DAT (hDAT) WT, sequence (Q01959 whole entry): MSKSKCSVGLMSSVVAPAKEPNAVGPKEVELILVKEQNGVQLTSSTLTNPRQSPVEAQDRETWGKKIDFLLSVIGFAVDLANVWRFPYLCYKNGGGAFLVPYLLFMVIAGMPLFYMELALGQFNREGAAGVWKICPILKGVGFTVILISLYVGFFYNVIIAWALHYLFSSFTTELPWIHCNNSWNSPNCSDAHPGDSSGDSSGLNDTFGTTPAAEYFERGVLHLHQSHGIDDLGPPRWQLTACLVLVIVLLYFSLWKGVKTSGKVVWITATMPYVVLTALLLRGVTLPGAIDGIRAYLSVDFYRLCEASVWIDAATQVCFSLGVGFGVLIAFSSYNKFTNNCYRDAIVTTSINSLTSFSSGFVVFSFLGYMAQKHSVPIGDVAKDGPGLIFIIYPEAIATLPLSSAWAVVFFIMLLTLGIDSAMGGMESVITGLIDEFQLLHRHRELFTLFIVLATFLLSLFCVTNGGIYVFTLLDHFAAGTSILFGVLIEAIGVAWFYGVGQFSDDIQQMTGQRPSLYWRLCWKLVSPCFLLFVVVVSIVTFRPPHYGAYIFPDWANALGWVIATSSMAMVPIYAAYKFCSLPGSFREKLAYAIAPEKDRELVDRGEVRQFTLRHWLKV
A short description of data set [5]: Phase I metabolic stability in mouse liver microsomes. Type of data set: in vitro ADME. The settings on record: mouse liver microsomes with and without NADPH. The procedure, abridged: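 Test compound at 10 uM final was incubated in triplicate with 0.5 mg/mL mouse liver microsomes in 100 mM potassium phosphate, pH 7.4. The NADPH regenerating system contained 1.3 mM NADPH, 3.3 mM glucose 6-phosphate, 3.3 mM MgCl2, 0.4 U/mL glucose-6-phosphate dehydrogenase and sodium citrate. Reactions were started by adding microsomes, with cofactor-free controls. Percent remaining over time was measured by LC/MS/MS; mean ± S.E.M., n=3 per time point.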

Entries after “also recorded” stand apart in the source; their conditions may differ. Counter-ions that a name gives are not always drawn.

As a reminder, the Km is the concentration of substrate that gives half-maximal velocity. By Ki is commonly meant a dissociation constant, usually derived from enzyme kinetics or from competition with a known ligand.

For `Cc1ccc(C2CC3CCC(C2c2cc(-c4ccc(Cl)cc4)no2)N3C)cc1` (stereo not shown) [compound 5], the “stimulation of locomotor activity” value in data set [1] was “fails to stimulate locomotor activity in mice”.

With `COC(=O)[C@H]1[C@@H](OC(=O)c2ccccc2)C[C@@H]2CC[C@H]1N2C` [compound 1, cocaine, reference compound], the “maximum locomotor activity, % of activity counts compared to vehicle” value in data set [2] (20 and 40 mg/kg) is on record as “≈ 300%”. In addition, the “effect on locomotor activity” value in data set [2] was “dose-dependently increased locomotion”. In data set [3], the “overall group response rate, % of control performance” value was not below 50%.

In the case of `NCCc1ccc(O)c(O)c1` [Dopamine, reference compound], the Km in data set [4] (read-out: DAT WT, Dopamine (kM), [3H]DA uptake, COS7 cells transiently expressing DAT WT, mean [s.e.m. interval]) came to 0.999 µM.

Take `Cc1ccc(-c2cc(C3C(c4ccc(Cl)cc4)CC4CCC3N4C)on2)cc1` (stereo not shown) [compound 6]: in data set [1], the “stimulation of locomotor activity” value is “does stimulate locomotion”.

As for `CN1[C@H]2CC[C@@H]1[C@@H](c1cc(-c3ccccc3)no1)[C@H](OC(c1ccc(F)cc1)c1ccc(F)cc1)C2` [S-(+)-19a, S-(+)-2β-(3-Phenylisoxazol-5-yl)-3α-[bis(4-fluorophenyl)methoxy]tropane], the Ki in data set [4] (read-out: DAT WT Ki, [3H]DA uptake inhibition, COS7 cells transiently expressing DAT WT, mean [s.e.m. interval]) stood at 212 nM.

In the case of `CN(C)CCN1C2CCC1CC(OC(c1ccc(F)cc1)c1ccc(F)cc1)C2` (stereo not shown) [10a, 2-(3-(bis(4-fluorophenyl)methoxy)-8-azabicyclo[3.2.1]octan-8-yl)-N,N-dimethylethanamine Oxalate], the “effect on locomotor activity” value in data set [2] was “None of the doses of 10a significantly increased activity counts more than vehicle; also recorded: failed to produce a significant increase in locomotor activity; also recorded: did not significantly increase locomotor activity”. In addition, the “DA uptake inhibition potency relative to cocaine (times higher)” value in data set [4] is more than 4. Further, in data set [5], the “Phase I metabolic stability” value is “complete stability under all conditions”. Further, the “substitution for cocaine discriminative stimulus” value in data set [3] (mice trained with cocaine 10 mg/kg vs saline, 5 or 30 min pretreatment) is reported as “failed to substitute for cocaine; also recorded: did not generalize to the cocaine discriminative stimulus”. Also, the “overall group response rate, % of control performance” value in data set [3] is not below 50%.

With `CN(C)CCN1C2CCC1CC(NC(c1ccc(F)cc1)c1ccc(F)cc1)C2` (stereo not shown) [10b, N-(Bis(4-fluorophenyl)methyl)-8-(2-(dimethylamino)ethyl)-8-azabicyclo[3.2.1]octan-3-amine Oxalate], the “DA uptake inhibition potency relative to cocaine (times higher)” value in data set [4] is on record as more than 4.
